Measured values as given in the EternaBench riboswitch data.

Tested on: MS2 coat protein
Test: apparent Kd, MS2 coat protein; higher = weaker binding; RNA-MaP array
Method in brief: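 In Tris-HCl pH 7.5 buffer with KCl, MgCl2, BSA, DTT, tRNA and Tween20, with or without input ligand, fluorescently labeled MS2 coat protein at 1.5 nM to 3 μM was incubated at room temperature with designed RNAs. The RNAs had been transcribed on an Illumina sequencing chip from sequenced DNA templates, and incubation ran 0.8–1.5 h at the lowest to 10–20 min at the highest concentrations. Apparent Kd is the median of binding-curve fits for individual clusters. Designs measured on fewer than 10 clusters were excluded.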

[1] = designed as: OFF switch for tryptophan, no ligand
[2] = ligand present: tryptophan, designed as: OFF switch for tryptophan
[3] = designed as: ON switch for tryptophan, no ligand
[4] = ligand present: tryptophan, designed as: ON switch for tryptophan
[5] = designed as: OFF switch for flavin mononucleotide, no ligand
[6] = ligand present: flavin mononucleotide, designed as: OFF switch for flavin mononucleotide
[7] = designed as: ON switch for flavin mononucleotide, no ligand
[8] = ligand present: flavin mononucleotide, designed as: ON switch for flavin mononucleotide

Row | Sequence | apparent Kd [5] [nM] | apparent Kd [6] [nM] | apparent Kd [7] [nM] | apparent Kd [8] [nM] | further results
1 | CAAAAUGCGGCGGCCGCCACUCAGCUCCGUGUGGUUGGUCAUCUUAACAUGAGGAUCACCCAUGUGAGGACCGGGCCAGCGAGUG |  |  |  |  | apparent Kd [1]: 13.5 nM; apparent Kd [2]: 13.9 nM
2 | AUUGUCAAGUCGGCCGCCACUUCUGCCAUGGCCACCAGUCGACAUGAGGAUCACCCAUGUCUCUUAAGGACCGGGACUUUCAAUU |  |  |  |  | apparent Kd [3]: 13.2 nM; apparent Kd [4]: 12.1 nM
3 | GAUAGGUGAGGAUAUGUGAGUGAUCACAUGAGGAUCACCCAUGUUGACUCAUGUUGGCUUACAGAAGGCACAGGAA | 137 | 97.2 |  |  | 
4 | UGCCUCCAGCGAGGAUAUAUGUAGAGAUACACCAUAGAAGGCGCUGUAGUGGAACAUGAGGAUCACCCAUGUGACCUCGCCCGG | 13.2 | 17.6 |  |  | 
5 | GCCUCGAACUCAGGAUAUCAGAGAGGUUGCCGCUGAGAAGGGAGACAUGAGGAUCACCCAUGUACAGUCAUGACCGUCGAGUUG |  |  | 65.8 | 84 | 
6 | CGGCGCUUAGGAUAUUAGAGAUGCAACAUGAGGAUCACCCAUGUGAUGAGGGUUGGCAGCUAAGAAGGAAGCAUCC | 86 | 61.5 |  |  | 
7 | GGAACGAUCACUUCUUUAUCUAAGGCGGAUACCAGUCCUCGGUUUGACCCUUGGCAGCCGACAACAUGAGGAUCACCCAUGUUCU |  |  |  |  | apparent Kd (designed as: OFF switch for theophylline, no ligand): 15.6 nM; apparent Kd (ligand present: theophylline, designed as: OFF switch for theophylline): 20.4 nM
8 | CAUGUGUAAGGAUAUGCGUCGAUAUCAACUAACUAUAUGAUGCAGAAGGUACAUGAGGAUCACCCAUGUGAACU | 30.3 | 118 |  |  | 
9 | GAUCCGUACCAGACCUUCAAUGGACUCAGUCGAGGACCGGUACGGCCGCCACUCGGAGAAGAACAUGAGGAUCACCCAUGUGAUG |  |  |  |  | apparent Kd [1]: 36.3 nM; apparent Kd [2]: 53.8 nM
10 | AAAGACGACCAGAAGGAGCCGCCACAUGAGGAUCACCCAUGUAUGCAAAGAUAACUGGGUUAACGCUAGGAUAUGGUGGAGAAA | 63.5 | 44.1 |  |  | 
11 | AUCACAACCAAGAAGGGUCAGAUAACUCGAGAGACAGGAUAUUGAACAACAUAGUCAACAUGAGGAUCACCCAUGUAAAAUAAA |  |  | 54 | 24.2 | 
12 | GACAGAAGGUAGAAGGUGGUUCUCCUCACCCACUUUGAGGACAUGAGGAUCACCCAUGUCAAAACCAAGGAUAUACUACGUCGU |  |  | 89.8 | 18.2 | 
13 | AUAAAGGAAGGAUAUACAUGAGGAUCACCCAUGUUGAAAUACAGAAAAGGAGAAACAAGUAGAAGGACCGAUGU | 14.2 | 11.6 |  |  | 
14 | ACGAGAGCCCAGAAGGACACGGGAUACUCACAAGCAUUCUGGACAUGAGGAUCACCCAUGUGUAUGUAGGAUAUGGGAGUUGCG |  |  | 31 | 15.2 | 
15 | AAGAACAUGAGGAUCACCCAUGUGAUCGUUCGAGGACCGGUACGGCCGCCACUCGGACCUGUGUCCAGGCACGGGCCGACGCGAC |  |  |  |  | apparent Kd [3]: 77.8 nM; apparent Kd [4]: 38.2 nM
16 | CUGCUCUGUACUGAAGGAGAUACAUGAGGAUCACCCAUGUGCAGAAGGUGCUCAUUAAUAAUCGGCAAGGAUAUGCGGGCUUGA |  |  | 925 | 390 | 
17 | GGAGUGUGAGGAUAUGACGCGCCAGGCACACUUGAAUGCGCUCAGAAGGCACAUGAGGAUCACCCAUGUAAGCA | 8.29 | 13.3 |  |  | 
18 | CCAUGUAAUGUAAGGAUAUUCCAGGUAAUUACUUUGAAGAAGGUACAUGAGGAUCACCCAUGUGGAAACGAAUG | 18.6 | 64.5 |  |  | 
19 | GUCGGUGCAGGAUAUCGAGGCGCCAACAUGAGGAUCACCCAUGUGUGUGAUCGGGUGCACCGAGAAGGGCACUUGC | 110 | 345 |  |  | 
20 | UAACAUGAGGAUCACCCAUGUAACCAUCUCCAAGUCGGUAGGCAGGAUAUGUACAUAAUGGAAGAACAGAAGGGCCGGUCCGAG |  |  | 31.1 | 9.9 | 
